Screening data deposited in PubChem by several laboratories.
Shown are actives, neighbours in structure and some others; about 2.3% of the full set was active somewhere.
ABCG2 inh: human ABCG2 inhibition, ABCB1 as counter-screen; inhibition, % at 6.6 µM; actives 0.1% (n = 190,000); IgMXP3 cells, JC-1 efflux, flow cytometry; Q9UNQ0; AID 1325;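 active means inhibition above 80%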
Target sequence (Q9UNQ0 whole entry, looked up): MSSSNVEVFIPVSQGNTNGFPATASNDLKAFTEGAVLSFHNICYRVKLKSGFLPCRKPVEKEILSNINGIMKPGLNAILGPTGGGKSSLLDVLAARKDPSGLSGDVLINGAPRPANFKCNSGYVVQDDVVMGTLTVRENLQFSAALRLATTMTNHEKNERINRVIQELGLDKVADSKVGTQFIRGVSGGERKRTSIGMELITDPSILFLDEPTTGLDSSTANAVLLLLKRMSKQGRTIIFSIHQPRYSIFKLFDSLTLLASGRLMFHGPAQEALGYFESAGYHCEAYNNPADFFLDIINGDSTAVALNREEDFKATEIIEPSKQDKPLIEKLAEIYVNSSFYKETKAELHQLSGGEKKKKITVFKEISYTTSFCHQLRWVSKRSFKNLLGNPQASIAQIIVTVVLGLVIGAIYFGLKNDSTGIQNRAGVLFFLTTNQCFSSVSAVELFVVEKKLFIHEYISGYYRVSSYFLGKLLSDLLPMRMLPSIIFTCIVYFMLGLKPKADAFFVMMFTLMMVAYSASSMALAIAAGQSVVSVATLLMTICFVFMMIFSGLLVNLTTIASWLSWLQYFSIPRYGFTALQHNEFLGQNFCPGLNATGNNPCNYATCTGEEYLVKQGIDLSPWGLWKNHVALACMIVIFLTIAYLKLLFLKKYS
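Incubation: cells with compound and JC-1, 10 min at 25 °C, rotating, no wash / Test system: IgMXP3 (ABCG2) plus far-red-tagged CCRF-Adr (ABCB1) cells / Compound dosing: one concentration, 6.6 µM final / Also added: JC-1 fluorescent substrate / Evaluation: efflux inhibition in percent versus controls / Detection: flow cytometry, 530 nm JC-1 signal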
sdo1 growth: restores growth of sdo1-depleted yeast. S. cerevisiae sdo1-depleted JHY4D growth rescue, OD600 30 h; active compounds read high; pdr5 snq2 efflux-pump mutant strain. z-score at 10 µM. actives 0.21% (n = 140,000). AID 817;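 active means z-score above 3 at both the 24 hr and the 30 hr optical density reads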
Ins promoter up: MIN6 insulin promoter up-regulation; MIN6 insulin promoter-GFP reporter, high-content imaging; active compounds read high; z-score at 5 µM; actives 0.3% (n = 190,000); AID 1625;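 active means z-score above 3 at 5 µM with at least 500 cells counted in the well; inconclusive means wells under 500 cells, flagged as cytotoxic or low count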
ABCB1 inh: inhibitors of human ABCB1 transporter, ABCG2 counter-screen. AID 1326. CCRF-Adr cells, JC-1 efflux, flow cytometry. P08183. inhibition, % at 6.6 µM. actives 0.067% (n = 190,000); in the data active means inhibition above about 40%;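 further: higher value means more JC-1 retained so stronger ABCB1 efflux block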
Autophagy HCS: modulators of autophagy; MEF GFP-LC3 puncta imaging; test concentration mostly 10 µM; calls only at 10 µM (by protocol); actives 0.98% (n = 190,000);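 active means percentage of spot-positive cells more than 3 SD above its plate mean, without a fluorescence outlier flag or 80% toxicity; inconclusive means no clear call, values can overlap the other calls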
ROMK primary: human ROMK K+ channel modulation, primary screen | Tet-inducible ROMK, thallium flux fluorescence; actives lie on both sides | B-score at 10 µM | actives 2% (n = 130,000);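 active means signal ratio slope over the read window, or its plate-corrected B-score, at least 3 SD from the plate mean, either direction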;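 further: B-score of the F/F0 ratio slope over 7 to 12 s after thallium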
ROMK hit retest: confirmation of human ROMK potassium channel modulators; shares compounds with ROMK primary; ROMK thallium flux, fluorescence ratio; active compounds read low; normalized thallium flux (F/F0 slope) at 10 µM; actives 54% (n = 3,000); AID 1917;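 active means Flux at 10 µM at least 3 SD below or above vehicle control mean in one or both replicates; inconclusive means no clear call, values can overlap the other calls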
Numbers stand for hits.

What do the screens show for `N#Cc1ccc(C(=O)Nc2nc(SCc3ccc(Cl)cc3)n[nH]2)cc1`?
ABCG2 inh: inactive; Ins promoter up: inactive; ABCB1 inh: inactive; Autophagy HCS: inactive

How did Cc1c(CN2CCC(CO)(CC3CCCCO3)CC2)cnn1C (stereo not drawn) do in these assays?
ABCG2 inh: inactive; Ins promoter up: inactive; ABCB1 inh: inactive; Autophagy HCS: inactive; ROMK primary: inactive

What do the screens show for `COc1cccc(/C=C/C(=O)OCC(=O)Nc2cccc(S(=O)(=O)N3CCOCC3)c2)c1OC`?
ABCG2 inh: inactive; Ins promoter up: inactive; ABCB1 inh: inactive; Autophagy HCS: inactive; ROMK primary: inactive

Results for CCCN(C(=O)CSc1nnnn1C)C1CCS(=O)(=O)C1 (stereo not drawn) ?
ABCG2 inh: inactive; Ins promoter up: inactive; ABCB1 inh: inactive; Autophagy HCS: inactive; ROMK primary: inactive; ROMK hit retest: inactive

Results for OCCNC(=S)Nc1cc(Cl)cc(Cl)c1 ?
Ins promoter up: inactive

What do the screens show for `CCC(NC(=O)NCc1ccc2c(c1)OCO2)(C(F)(F)F)C(F)(F)F`?
ABCG2 inh: inactive; sdo1 growth: inactive; Ins promoter up: inactive; ABCB1 inh: inactive; Autophagy HCS: inactive; ROMK primary: 1.5; ROMK hit retest: inactive

What do the screens show for `N#CC1=C(N)C2=CCCC[C@H]2[C@H](c2cccc(F)c2)C1(C#N)C#N`?
ABCG2 inh: inactive; sdo1 growth: inactive; Ins promoter up: inactive; ABCB1 inh: inactive; Autophagy HCS: inactive; ROMK primary: -2.5; ROMK hit retest: 0.053

Results for COc1cc(C(=O)Nc2ccc(C#N)cc2)c([N+](=O)[O-])cc1OC ?
ABCG2 inh: inactive; Ins promoter up: inactive; ABCB1 inh: inactive; Autophagy HCS: inactive; ROMK primary: inactive

How did CN(C)C(=O)c1sccc1Oc1ccc(F)cc1[N+](=O)[O-] do in these assays?
ABCG2 inh: inactive; Ins promoter up: inactive; ABCB1 inh: inactive; Autophagy HCS: inactive; ROMK primary: inactive; ROMK hit retest: inactive

How did S=C(Nc1ccccc1)N1CCN(C(=S)Nc2ccccc2)CC1 do in these assays?
ABCG2 inh: inactive; Ins promoter up: inactive; ABCB1 inh: inactive; Autophagy HCS: inactive; ROMK primary: -13.2; ROMK hit retest: inactive

How did C(=C\c1ccccc1)/CSc1nc2ncccc2[nH]1 do in these assays?
Ins promoter up: inactive

Results for CCOC(=O)c1cc2c(ccn2-c2ccc(F)cc2)n1CC(=O)NC(C)(C)C ?
ABCG2 inh: inactive; Ins promoter up: inactive; ABCB1 inh: inactive; Autophagy HCS: inactive; ROMK primary: inactive

How did CCOC(=O)c1c(N)sc2c(OCC)c(Br)ccc12 do in these assays?
ABCG2 inh: inactive; sdo1 growth: inactive; ABCB1 inh: inactive; Autophagy HCS: inactive; ROMK primary: inactive

Results for COc1cccc(N2CCN(c3c(C#N)c(C(F)(F)F)nn3C)CC2)c1 ?
ABCG2 inh: inactive; sdo1 growth: inactive; Ins promoter up: inactive; ABCB1 inh: inactive; Autophagy HCS: inactive; ROMK primary: -4.1; ROMK hit retest: 0.06

Results for N#CC1=C(N)C(C#N)(C#N)C(c2cccnc2)C2CC(c3ccccc3)CC=C12 (stereo not drawn) ?
ABCG2 inh: inactive; sdo1 growth: inactive; Ins promoter up: inactive; ABCB1 inh: inactive; Autophagy HCS: inactive

Results for Cc1nn(-c2ccccc2)c(C)c1/C=C1\C(=O)N(C)C(=S)N1C ?
ABCG2 inh: inactive; Ins promoter up: inactive; ABCB1 inh: inactive; Autophagy HCS: inactive; ROMK primary: inactive

What do the screens show for `CN(C(=S)Nc1ccc(F)cc1)C1(c2ccccc2Cl)CCCCC1=O` (stereo not drawn)?
ABCG2 inh: inactive; sdo1 growth: inactive; Ins promoter up: inactive; ABCB1 inh: inactive; Autophagy HCS: inactive; ROMK hit retest: inactive

How did N#Cc1nc(N2CCCCC2)nc(N2CCOCC2)n1 do in these assays?
ABCG2 inh: inactive; sdo1 growth: inactive; Ins promoter up: inactive; ABCB1 inh: inactive; Autophagy HCS: inactive

Results for CSc1ccc(CN2CCN(Cc3ccc([N+](=O)[O-])cc3)CC2)cc1 ?
ABCG2 inh: inactive; Ins promoter up: inactive; ABCB1 inh: inactive; Autophagy HCS: inactive; ROMK primary: -3.86; ROMK hit retest: 0.0545

What do the screens show for `CS/C(Nc1cc(Cl)ccc1Cl)=C(/C#N)C(=O)c1ccco1`?
Ins promoter up: inactive; ROMK hit retest: 0.0515

What do the screens show for `CC1CCCC(C(=O)OCc2ccccc2)N1` (stereo not drawn)?
ABCG2 inh: inactive; sdo1 growth: inactive; ABCB1 inh: inactive; Autophagy HCS: inactive

What do the screens show for `Cc1c(Nc2cc(N3CCOCC3)c3nonc3c2[N+](=O)[O-])c(=O)n(-c2ccccc2)n1C`?
ABCG2 inh: inactive; Ins promoter up: inactive; ABCB1 inh: inactive; Autophagy HCS: inactive; ROMK primary: inactive

How did NC(=O)CCCc1nc(-c2ccccc2Cl)no1 do in these assays?
ABCG2 inh: inactive; sdo1 growth: inactive; Ins promoter up: inactive; ABCB1 inh: inactive; Autophagy HCS: inactive

How did OC(CNC1CCCCC1)COCCOc1ccc(Br)cc1 (stereo not drawn) do in these assays?
ABCG2 inh: inactive; sdo1 growth: inactive; Ins promoter up: inactive; ABCB1 inh: inactive; Autophagy HCS: inactive; ROMK primary: -4.07; ROMK hit retest: 0.0594

Results for Cc1ccc(NC(=O)N2CCCN(Cc3ccc(F)cc3)C2)cc1C ?
ABCG2 inh: inactive; sdo1 growth: inactive; Ins promoter up: inactive; ABCB1 inh: inactive; Autophagy HCS: inactive; ROMK primary: -4; ROMK hit retest: 0.056

How did Cc1ccc(C(C[N+](=O)[O-])c2c(C)[nH]n(-c3ccccc3)c2=O)cc1 (stereo not drawn) do in these assays?
ABCG2 inh: inactive; sdo1 growth: inactive; Ins promoter up: inactive; ABCB1 inh: inactive; Autophagy HCS: inactive; ROMK primary: inactive

How did CCNC(=S)N/N=C/c1cc(C)n(-c2ccc(Cl)cc2)c1C do in these assays?
ABCG2 inh: inactive; Ins promoter up: inactive; ABCB1 inh: inactive; Autophagy HCS: inactive; ROMK primary: 3.01; ROMK hit retest: inactive

Results for CCOc1cc(/C=N/NC(=O)c2cccnc2)cc(Br)c1OCC(N)=O ?
ABCG2 inh: inactive; Ins promoter up: inactive; ABCB1 inh: inactive; Autophagy HCS: inactive; ROMK primary: inactive

What do the screens show for `Cc1cccc(NC(=O)C(C)OC(=O)c2ccccc2NS(=O)(=O)c2cc(C)c(C)c([N+](=O)[O-])c2)c1` (stereo not drawn)?
ABCG2 inh: inactive; sdo1 growth: inactive; Ins promoter up: inactive; ABCB1 inh: inactive; Autophagy HCS: inactive; ROMK primary: -2.99; ROMK hit retest: 0.0613

Results for CCOC(=O)C1CCCN(c2nc3ccccc3nc2C(C#N)C(=O)OC(C)COC)C1 (stereo not drawn) ?
ABCG2 inh: inactive; sdo1 growth: inactive; Ins promoter up: inactive; ABCB1 inh: inactive; Autophagy HCS: inactive; ROMK primary: inactive; ROMK hit retest: inactive
